# Sampled rows, rich in hits. Any-hit rate of the full collection: about 2.6%.
# esBAF inh – blocks esBAF chromatin remodeling in mouse ES cells. Bmi1-luciferase knock-in reporter, 24 h; 100% = twice the neutral-well signal. reporter increase, % at 12.5 µM. hit rate 2% among 350,000; in the data active = activation above about 40%;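 also: 0% = median of the plate's neutral control wells and 100% = double that signal; a rise in the Bmi1 reporter signal indicates esBAF inhibition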
# ARFGAP1 inh – rat ARFGAP1 inhibition; hit rate 0.26% among 360,000; Arfgap1-stimulated ARF1 GTP hydrolysis, GDP FP detection; inhibition, % at 16.5 µM;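 active = inhibition above a per-plate limit, mean inhibition of low control wells plus 3 SD, cut at about 25% in these data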;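 also: 0% = DMSO wells with enzyme and 100% = wells lacking Arfgap1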
#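 material = rat Arfgap1 catalytic domain, aa 1-136 | also added = human ARF1(Δ1-17)-GTP substrate | compound dosing = one concentration, 16.5 µM, DMSO 1.26% | times = GTP hydrolysis reaction 2 h at 25 °C | measured by = FP, GDP Alexa 633 tracer displaced from anti-GDP antibody, 620/688 nm | evaluation = percent inhibition of Arfgap1-stimulated GTP hydrolysis | replication = single well per compound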
# SMARCA2 activ – activators of SMARCA2 function. MG213 cells, MMTV-luciferase reporter, dexamethasone, overnight. activation, % at 9.1 µM. hit rate 1% among 370,000. AID 652017; in the data active = activation above about 7.8%;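 also: 0% = vehicle wells and 100% = reference activator wells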
# ASAP1 inh – ASAP1 ArfGAP inhibition | ASAP1-stimulated ARF1 GTP hydrolysis, GDP FP detection | inhibition, % at 16.5 µM | hit rate 0.19% among 360,000 | Q9ULH1; in the data active = inhibition above about 25%;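 also: 0% = vehicle with enzyme and substrate and 100% = no enzyme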
# Target sequence (Q9ULH1 325-724 limits assumed): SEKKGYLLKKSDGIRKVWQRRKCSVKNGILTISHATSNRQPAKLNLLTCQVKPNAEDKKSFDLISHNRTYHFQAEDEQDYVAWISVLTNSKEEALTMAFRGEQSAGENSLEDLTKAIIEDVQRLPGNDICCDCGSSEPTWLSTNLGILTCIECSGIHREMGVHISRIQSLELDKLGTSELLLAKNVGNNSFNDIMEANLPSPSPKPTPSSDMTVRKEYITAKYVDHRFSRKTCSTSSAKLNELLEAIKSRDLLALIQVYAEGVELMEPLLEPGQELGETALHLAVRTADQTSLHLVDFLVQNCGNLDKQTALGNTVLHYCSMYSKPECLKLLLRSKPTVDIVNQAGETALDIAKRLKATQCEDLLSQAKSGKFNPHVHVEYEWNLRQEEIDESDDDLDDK
# esBAF Ring1 qPCR – esBAF inhibition confirmed by Ring1 de-repression. shares compounds with esBAF inh. mouse ESC E14, Ring1 mRNA RT-qPCR fold change. fold change at 33 µM. 550 tested, under 10 active;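 active = Ring1 gene expression raised more than 2-fold over untreated cells in both replicates at either tested dose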;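 also: Ring1 transcript normalised to actin housekeeping signal by TaqMan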
# Fgf4 repress – esBAF inhibition confirmed by Fgf4 repression; shares compounds with esBAF inh; mouse ESC E14, Fgf4 mRNA qPCR fold change; stronger effect = lower value; Fgf4 expression fold change at 33 µM; hit rate 4% among 550; AID 743177;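 active = Fgf4 expression under 0.8 fold of control in both repeat measurements at one or both tested doses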;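 also: Fgf4 transcript normalised to actin in duplex TaqMan qPCR; cells exposed to compound for 24 h before lysis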
# esBAF Bmi1 qPCR – esBAF inhibition confirmed by Bmi1 de-repression | shares compounds with esBAF inh | mouse ESE14 ES cells, Bmi1 mRNA qPCR fold; stronger effect = higher value | fold change at 33 µM | 550 tested, under 10 active | AID 743180;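 active = Bmi1 expression fold change above 6 at either tested concentration, seen in replicate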
# A549 cytotox – A549 cell cytotoxicity; shares compounds with esBAF inh; plate reader; cell viability change % (negative = cytotoxic), % at 25 µM, hits read low; 550 tested, under 10 active; AID 743188; call rule not given here
# HepG2 tox SP – cytotoxicity in HepG2 cells; plate reader; stronger effect = lower value; shares compounds with esBAF inh; activity change, negative = inhibition, % at 25 µM; hit rate 4% among 550; in the data active = activity change below about -50%
# HEK293 cytotox SP – kills or reduces viability of HEK293 cells. AID 743190. HEK293 cytotoxicity, plate reader. activity change, negative = inhibition, % at 25 µM, hits read low. hit rate 3% among 550. shares compounds with esBAF inh; in the data active = activity change below about -38%, passing the limit was not always enough
# An asterisk follows results filed as active; . = not tested or not shown.
SMILES,esBAF inh,ARFGAP1 inh,SMARCA2 activ,ASAP1 inh,others
CCCSc1nc2sc3c(c2c(=O)[nH]1)CC(C)CC3 (stereo not drawn),.,-5,-3,-25,
O=c1sc2ccccc2n1CCCOc1ccccc1,81*,2,7,9,
c1ccc(Sc2ncnc3c2oc2ccccc23)cc1,71*,.,.,.,
COc1ccc(S(=O)(=O)N2C[C@@H](O)COC[C@H]3O[C@H](CC(=O)NCCCN4CCOCC4)CC[C@@H]32)cc1,-4,.,.,.,
COc1ccc(NC(=O)CSc2nc(SC)ns2)cc1,56*,-4,2,-10,
C[C@@H]1CN([C@H](C)CO)C(=O)Cc2cc(NC(=O)C3CCCCC3)ccc2O[C@H]1CN(C)C(=O)Nc1ccc2c(c1)OCO2,52*,.,.,.,
CC(=O)N(C)C[C@@H]1Oc2ncc(-c3cccc(C#N)c3)cc2C(=O)N([C@H](C)CO)C[C@@H]1C,-1,.,.,.,
COCC(=O)Nc1ccc2c(c1)[C@H]1C[C@@H](CC(=O)NCc3ccccc3)O[C@@H](CO)[C@H]1O2,-1,.,.,.,
CC(=O)c1ccc(N/C=C/C(=O)c2ccc(Br)cc2)cc1,46*,-10,3,0,
COCCNC(=O)C(=O)Nc1ccc(Br)cc1,49*,3,3,-1,
c1csc(-c2nc3ccccc3s2)c1,47*,9,0,-2,
O=C(C[C@H]1C=C[C@@H](NC(=O)C2CCOCC2)[C@@H](CO)O1)NCC1CC1,-1,.,.,.,
COc1ccc(C2CC(=O)c3c(O)cc(O)cc3O2)cc1O (stereo not drawn),52*,-2,5,-3,
N#Cc1ccc(-c2ccc3c(c2)[C@@H]2[C@@H](CCN2C(=O)c2ccncc2)[C@H](CO)N3)cc1,-2,.,.,.,
COc1ccc(OCC(=O)N/N=C\c2ccco2)cc1,.,5,7,-6,
CCOC(=O)COc1ccc(Oc2nc(C)cc(OC)n2)nn1,-2,0,7.8*,-7,
COc1ccc(NC(=O)COc2ccccc2F)cc1S(=O)(=O)N1CCCCC1,-7,3,-3,1,
O=C(Nc1ccccc1F)N[C@H]1CC[C@H](CCNC(=O)C2CCCC2)O[C@H]1CO,1,.,.,.,
CCn1cnc2cc(NCc3ccccc3Cl)ccc21,77*,7,4,2,esBAF Ring1 qPCR=1;Fgf4 repress=1;esBAF Bmi1 qPCR=1.3;A549 cytotox=2;HepG2 tox SP=2;HEK293 cytotox SP=11
Cc1ccsc1CCNC(=O)C1CCC(=O)N(CCc2cccc(F)c2)C1 (stereo not drawn),65*,6,4,8,
Cc1ccccc1Nc1c(-c2ccc(N3CCOCC3)cc2)nc2ncccn12,53*,9,-1,-3,
CCc1nnc2c3cnn(-c4ccccc4)c3ncn12,64*,2,5,4,
CCC(C)(C)C(=O)Nc1nnc(CCc2ccccc2)s1,62*,0,4,3,
CSc1nc2sc3c(c2c(=O)[nH]1)CCC(C)C3 (stereo not drawn),62*,0,1,-6,
COc1cc(/C=C2/C(=N)N3C(=NC2=O)SN=C3S(C)(=O)=O)ccc1OC(=O)c1ccco1,-4,-16,-3,-11,
O=C(N[C@H]1CC[C@H](CCNC(=O)C2CCC2)O[C@@H]1CO)c1ccccn1,1,.,.,.,
Cc1cccc(NCc2nc3ccccc3n2C)c1,61*,6,7,-12,
O=C(OCc1ccccc1)N1CCC2CC1c1ccc(N3CCOCC3)cc12 (stereo not drawn),47*,-2,-1,-10,

# Screening results as filed in PubChem.
